ChEMBL document CHEMBL4706596, “Synthesis, biological evaluation, in silico modeling and crystallization of novel small monocationic molecules with potent antiproliferative activity by dual mechanism” (Eur J Med Chem, 2020)

Columns and labels:
Choline kinase alpha [1] = target: T1, Choline kinase alpha (Homo sapiens, UniProt P35790); assay: Binding affinity to human CKalpha1 assessed as dissociation constant by spectroflurometry
Method in brief: (§1)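 Purified human CK (cloned as reported earlier) at 1 µM was titrated with compound in 25 mM Tris, 150 mM NaCl, pH 7.5 at 25 °C. Compound ranges were 0.1–10 µM for CKα1 and 0.5–200 µM for CKβ. Tryptophan quenching was read with excitation at 280 nm, emission 300–400 nm and 5 nm slits. DMSO-matched controls were run, and Kd was fitted to a single-site model. Results are given as mean ± SD.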
Target sequence in this assay (P35790 whole entry): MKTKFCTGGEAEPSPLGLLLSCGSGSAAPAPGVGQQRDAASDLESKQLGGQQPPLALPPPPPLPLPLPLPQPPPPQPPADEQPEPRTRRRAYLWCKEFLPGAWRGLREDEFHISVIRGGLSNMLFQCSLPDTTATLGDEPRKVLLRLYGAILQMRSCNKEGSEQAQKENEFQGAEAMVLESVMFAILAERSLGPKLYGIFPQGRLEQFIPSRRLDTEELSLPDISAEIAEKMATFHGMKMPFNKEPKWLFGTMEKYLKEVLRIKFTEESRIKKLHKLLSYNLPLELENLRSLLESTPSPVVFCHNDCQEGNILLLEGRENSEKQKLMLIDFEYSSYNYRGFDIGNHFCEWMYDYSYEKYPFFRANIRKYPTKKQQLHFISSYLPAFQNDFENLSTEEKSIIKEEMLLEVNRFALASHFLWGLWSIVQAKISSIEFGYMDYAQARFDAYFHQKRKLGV

RS4-11 [2] = assay: Antiproliferative activity against human RS4-11 cells assessed as inhibition of cell proliferation incubated for 72 hrs by MTT assay; assay type: functional
Method in brief: (§2)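 Cells seeded at 8 × 10³/well and held 18 h at 37 °C, 5% CO₂. Medium then replaced with compound at several concentrations for 72 h at 37 °C, followed by MTT viability read-out. GI50 is taken against cells given the maximum DMSO (0.25%), which is set as 100% viability. Dose-response curves come from at least three independent experiments run in triplicate and are reported as mean ± SE.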

HeLa [3] = assay: Antiproliferative activity against human HeLa cells assessed as inhibition of cell proliferation incubated for 72 hrs by MTT assay; assay type: functional; method in brief: as §2
HT-29 [4] = assay: Antiproliferative activity against human HT-29 cells assessed as inhibition of cell proliferation incubated for 72 hrs by MTT assay; assay type: functional; method in brief: as §2
CCRF-CEM [5] = assay: Antiproliferative activity against human CCRF-CEM cells assessed as inhibition of cell proliferation incubated for 72 hrs by MTT assay; assay type: functional; method in brief: as §2
Choline kinase alpha [6] = target: T1, Choline kinase alpha; assay: (§3) Inhibition of human CKalpha1 assessed as reduction in 14C incorporation from [methyl-14C]choline to phosphatidylcholine at 30 uM using [methyl-14C]choline as substrate preincubated for 5 mins in presence of ATP and MgCl2 followed by substrate addition and measured after 10 mins by liquid scintillation counting method relative to control; conditions: time 15.0 min
Method in brief: (§4)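 Purified human CKα1 (20 ng) in 100 mM Tris pH 8.5 with 10 mM MgCl₂ and 10 mM ATP, DMSO ≤0.1%, was preincubated 5 min at 37 °C. Reaction was started with 1 mM [methyl-¹⁴C]choline (4500 dpm/nmol), run 10 min at 37 °C and stopped in boiling water. Product was separated by silica TLC, scraped and scintillation-counted against DMSO controls. At least three experiments were run; IC50 was obtained from sigmoidal dose-response fits.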
Target sequence in this assay (P35790 whole entry, looked up): as the sequence (P35790 whole entry) above

Homo sapiens = species: Homo sapiens; assay: Selectivity index, ratio of Kd for human CKbeta to Kd for human CKalpha1
Choline kinase alpha [7] = target: T1, Choline kinase alpha; assay: as §3, with “50” for “30”; conditions: time 15.0 min; method in brief: as §4
Target sequence in this assay (P35790 whole entry, looked up): as the sequence (P35790 whole entry) above

Choline kinase alpha [8] = target: T1, Choline kinase alpha; assay: as §3, with “10” for “30”; conditions: time 15.0 min; method in brief: as §4
Target sequence in this assay (P35790 whole entry, looked up): as the sequence (P35790 whole entry) above

[9] = target: Choline/ethanolamine kinase (Homo sapiens, UniProt Q9Y259); assay: Binding affinity to human CKbeta assessed as dissociation constant by spectroflurometry; method in brief: as §1
[10] = Inhibition of [methyl-14C]choline uptake in human HT-29 cells at 30 uM incubated for 10 mins followed by removal of medium containing compound and subsequent addition of [methyl-14C]choline measured after 5 mins relative to control; assay type: functional; conditions: HT-29, 10 min
Method in brief: (§5)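 Cells at 200,000/well were incubated for 10 min at 37 °C in medium with or without CKα1 inhibitor. The medium was then removed and cells were exposed to [methyl-¹⁴C]choline (31 Ci/mol) for 5 min at 37 °C. Uptake was stopped by aspiration and two ice-cold PBS washes containing choline. Inhibition is expressed as % of untreated control.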

[11] = Inhibition of [methyl-14C]choline uptake in human HepG2 cells at 30 uM incubated for 10 mins followed by removal of medium containing compound and subsequent addition of [methyl-14C]choline measured after 5 mins relative to control; assay type: functional; conditions: HepG2, 10 min; method in brief: as §5
[12] = Inhibition of [methyl-14C]choline uptake in human HepG2 cells at 10 uM incubated for 10 mins followed by removal of medium containing compound and subsequent addition of [methyl-14C]choline measured after 5 mins relative to control; assay type: functional; conditions: HepG2, 10 min; method in brief: as §5
[13] = Inhibition of [methyl-14C]choline uptake in human HT-29 cells at 10 uM incubated for 10 mins followed by removal of medium containing compound and subsequent addition of [methyl-14C]choline measured after 5 mins relative to control; assay type: functional; conditions: HT-29, 10 min; method in brief: as §5
Choline kinase alpha [14] = target: T1, Choline kinase alpha; assay: as §3, with “[…]” for “phosphatidylcholine at 30 uM”; method in brief: as §4
Target sequence in this assay (P35790 whole entry): as above

HT-29 [15] = assay: Antiproliferative activity against human HT-29 cells assessed as inhibition of cell proliferation; assay type: functional; method in brief: as §2
RS4-11 [16] = assay: Antiproliferative activity against human RS4-11 cells assessed as inhibition of cell proliferation; assay type: functional; method in brief: as §2
HeLa [17] = assay: Antiproliferative activity against human HeLa cells assessed as inhibition of cell proliferation; assay type: functional; method in brief: as §2
CCRF-CEM [18] = assay: Antiproliferative activity against human CCRF-CEM cells assessed as inhibition of cell proliferation; assay type: functional; method in brief: as §2

Choline/ethanolamine kinase, sequence (Q9Y259 whole entry): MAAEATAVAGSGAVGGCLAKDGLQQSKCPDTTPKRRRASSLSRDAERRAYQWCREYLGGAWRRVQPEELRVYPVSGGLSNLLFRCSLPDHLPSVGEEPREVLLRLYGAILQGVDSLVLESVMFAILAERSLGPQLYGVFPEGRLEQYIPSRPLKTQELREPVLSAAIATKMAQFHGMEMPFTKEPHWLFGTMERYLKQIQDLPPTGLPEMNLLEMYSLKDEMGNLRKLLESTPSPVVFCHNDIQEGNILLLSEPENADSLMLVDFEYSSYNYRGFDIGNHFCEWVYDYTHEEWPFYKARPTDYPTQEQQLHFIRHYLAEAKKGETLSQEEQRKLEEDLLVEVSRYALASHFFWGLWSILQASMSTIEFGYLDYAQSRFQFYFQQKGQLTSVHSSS

Kd (Choline kinase alpha [1]) | GI50 (RS4-11 [2]) | GI50 (HeLa [3]) | GI50 (HT-29 [4]) | GI50 (CCRF-CEM [5]) | inhibition (Choline kinase alpha [6]) | inhibition (Choline kinase alpha [8]) | SMILES | also measured
– | 12.8 µM | 14.8 µM | 17.5 µM | 8.6 µM | – | – | c1ccc(-c2ccc(C[n+]3ccc(N4CCCCCC4)c4ccccc43)cc2)cc1 | –
0.89 µM | 3 µM | 16.3 µM | 4.5 µM | 2.2 µM | 28.4% | 23.1% | CN(c1ccccc1)c1cc[n+](Cc2ccccc2)c2cc(Cl)ccc12 | Ratio (Homo sapiens): 41; inhibition (Choline kinase alpha [7]): 18.6%; Kd [9]: 36 µM
35 µM | – | – | – | – | – | – | CN(C)c1ccncc1 | –
0.185 µM | 1.4 µM | 1.7 µM | 0.85 µM | 1.7 µM | 76% | 38.6% | CN(c1ccccc1)c1cc[n+](Cc2ccc(-c3ccccc3)cc2)c2cc(Cl)ccc12 | inhibition at 30 µM [10]: 93.3%; Ratio (Homo sapiens): 108; inhibition at 30 µM [11]: 94.8%; IC50 (Choline kinase alpha [14]): 12.6 µM; Kd [9]: 20 µM; inhibition at 10 µM [12]: 87.2%; inhibition at 10 µM [13]: 85.5%
1.7 µM | 0.83 µM | 0.74 µM | 0.29 µM | 0.43 µM | 26.4% | 18.9% | CN(C)c1cc[n+](Cc2ccc(-c3ccccc3)cc2)cc1 | –
– | 2.7 µM | 2.1 µM | 3 µM | 2.1 µM | – | – | CN(c1ccccc1)c1cc[n+](Cc2ccc(C(F)(F)F)cc2)c2cc(Cl)ccc12 | –
– | 7.9 µM | 23.2 µM | 11.2 µM | 18 µM | 33.5% | 25.4% | CN(C)c1cc[n+](Cc2ccc(C(F)(F)F)cc2)cc1 | inhibition at 30 µM [10]: 22.7%; inhibition at 30 µM [11]: 16.9%; inhibition at 10 µM [12]: 11.7%; inhibition at 10 µM [13]: 14.3%
– | 3.2 µM | 4.7 µM | 5.4 µM | 4.6 µM | 52.7% | 34.7% | FC(F)(F)c1ccc(C[n+]2ccc(N3CCCCCC3)c3ccc(Cl)cc32)cc1 | –
24 µM | 8.3 µM | 66 µM | 38 µM | 5.3 µM | 19.6% | 11.1% | c1ccc(C[n+]2ccc(N3CCCC3)cc2)cc1 | inhibition (Choline kinase alpha [7]): 27.8%
14 µM | 30.3 µM | 44.2 µM | > 100 µM | 54.3 µM | 37.2% | – | CN(C)c1cc[n+](Cc2ccccc2)cc1 | –
0.67 µM | 0.22 µM | 0.95 µM | 0.16 µM | 0.18 µM | 28% | – | c1ccc(-c2ccc(C[n+]3ccc(N4CCCC4)cc3)cc2)cc1 | inhibition at 30 µM [10]: 79.5%; inhibition at 30 µM [11]: 84.3%; inhibition at 10 µM [12]: 70.3%; inhibition at 10 µM [13]: 56.7%

Further lines, the molecule ahead of its results:

SMILES | Kd (Choline kinase alpha [1]) | GI50 (RS4-11 [2]) | GI50 (HeLa [3]) | GI50 (HT-29 [4]) | GI50 (CCRF-CEM [5]) | inhibition (Choline kinase alpha [6]) | inhibition (Choline kinase alpha [8]) | also measured
c1cc(N2CCCC2)ccn1 | 49 µM | – | – | – | – | – | – | –
c1ccc(-c2ccc(C[N+]34CCC(CC3)CC4)cc2)cc1 | – | 2.6 µM | 29.9 µM | 24.7 µM | 11.8 µM | 30.2% | 26.6% | –
CN(c1ccc(Cl)cc1)c1cc[n+](Cc2ccc(-c3ccccc3)cc2)cc1 | – | 0.14 µM | 0.91 µM | 0.23 µM | 0.3 µM | – | – | inhibition at 30 µM [10]: 95%; inhibition at 30 µM [11]: 94.8%; inhibition at 10 µM [12]: 83.3%; inhibition at 10 µM [13]: 78.4%
Clc1ccc2c(N3CCCC3)cc[n+](Cc3ccccc3)c2c1 | – | 1.23 µM | 19.6 µM | 4.1 µM | 3.4 µM | 35% | 31.5% | –
CN(c1ccc(Cl)cc1)c1cc[n+](Cc2ccc(C(F)(F)F)cc2)c2cc(Cl)ccc12 | – | 1.3 µM | 2.6 µM | 1.3 µM | 2 µM | 14.5% | 10.4% | –
Clc1ccc2c(N3CCCCCC3)ccnc2c1 | 45 µM | – | – | – | – | – | – | –
OC1C[N+]2(Cc3ccc(-c4ccccc4)cc3)CCC1CC2 (stereo unspecified) | – | 1.7 µM | 27.5 µM | 34 µM | 16.9 µM | 53% | 45.6% | –
CN(c1ccccc1)c1cc[n+](Cc2ccc(-c3ccc(C[n+]4ccc(N(C)c5ccccc5)c5ccc(Cl)cc54)cc3)cc2)c2cc(Cl)ccc12 | – | – | – | – | – | – | – | GI50 (HT-29 [15]): 0.4 µM; GI50 (RS4-11 [16]): 0.17 µM; GI50 (HeLa [17]): 0.83 µM; GI50 (CCRF-CEM [18]): 0.61 µM
OC1C[N+]2(Cc3ccc(C(F)(F)F)cc3)CCC1CC2 (stereo unspecified) | – | > 100 µM | 82.3 µM | > 100 µM | > 100 µM | – | – | inhibition at 30 µM [10]: 21.6%; inhibition at 30 µM [11]: 15.1%; inhibition at 10 µM [12]: 14.3%; inhibition at 10 µM [13]: 17.6%
Clc1ccc2c(N3CCCCCC3)cc[n+](Cc3ccccc3)c2c1 | 0.4 µM | 0.03 µM | 16.2 µM | 4.6 µM | 0.56 µM | 27.5% | 35.8% | Ratio (Homo sapiens): 83; inhibition (Choline kinase alpha [7]): 38.7%; Kd [9]: 33 µM
FC(F)(F)c1ccc(C[n+]2ccc(N3CCCC3)c3ccc(Cl)cc32)cc1 | – | 1 µM | 15 µM | 12.9 µM | 3 µM | 24.9% | – | –
CN(C)c1cc[n+](Cc2ccc(CCCCc3ccc(C[n+]4ccc(N(C)C)cc4)cc3)cc2)cc1 | – | – | – | – | – | – | – | GI50 (HT-29 [15]): 1.9 µM; GI50 (RS4-11 [16]): 1 µM; GI50 (HeLa [17]): 1.9 µM; GI50 (CCRF-CEM [18]): 0.21 µM
FC(F)(F)c1ccc(C[N+]23CCC(CC2)CC3)cc1 | – | > 100 µM | 90.8 µM | > 100 µM | > 100 µM | 24.7% | 8.07% | inhibition at 30 µM [10]: 2.4%; inhibition at 30 µM [11]: 17.7%; inhibition at 10 µM [12]: 5.1%; inhibition at 10 µM [13]: 9.1%
CN(c1ccccc1)c1ccnc2cc(Cl)ccc12 | 82 µM | – | – | – | – | – | – | –
FC(F)(F)c1ccc(C[n+]2ccc(N3CCCC3)cc2)cc1 | – | 7.6 µM | 42.1 µM | 8.1 µM | 12 µM | – | – | –
Clc1ccc2c(N3CCCC3)cc[n+](Cc3ccc(-c4ccccc4)cc3)c2c1 | – | 0.05 µM | 0.28 µM | 0.04 µM | 0.04 µM | 46.3% | 36.9% | –
